Test results: ChEMBL document CHEMBL2093137, “WHO-TDR NTD Screening”
Values after ≈ are worked out from the molar mass of the structure shown.

Experiments:
[1] = test system: Trypanosoma brucei brucei; assay: WHO-TDR: Human African Trypanosomiasis (HAT); format: functional, organism-based; conditions: Squib-427
How it was run: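 A diverse library of 10,000 compounds from Life Chemicals, filtered for drug-likeness and reactive groups, was screened against bloodstream forms of Trypanosoma brucei Squib 427 strain in a whole-organism assay. Previously published standard procedures were followed, with reference drugs serving as positive controls. Antiparasitic potency is given as IC50.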

Schistosoma mansoni = assay: WHO-TDR: Schistosomiasis; format: functional; design: concentration or dose not given beside the values
How it was run: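 A diverse library of 10,000 compounds from Life Chemicals, filtered for drug-likeness and reactive groups, was screened against whole larval and/or adult Schistosoma mansoni worms of the Puerto Rican strain. Previously published standard procedures were followed, with a reference drug as positive control. Activity is given as percent inhibition and as IC50.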

Brugia malayi = assay: WHO-TDR: Lymphatic Filariasis; format: functional; design: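 tested at 10 µM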
How it was run: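 A diverse library of 10,000 compounds from Life Chemicals was screened against Brugia malayi microfilariae in a whole-organism assay. The library had been filtered for drug-likeness and reactive groups. Activity is given as percent inhibition and as IC50.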

Onchocerca lienalis = assay: WHO-TDR: Onchocerciasis; format: functional; design: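 at 12.5 µM on microfilariae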
How it was run: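 A diverse library of 10,000 compounds from Life Chemicals, filtered for drug-likeness and reactive groups, was screened against whole microfilariae of Onchocerca ochengi or Onchocerca lienalis. These animal pathogens served as stand-ins for the human parasite. Activity is given as percent inhibition and as IC50.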

Plasmodium falciparum K1 = assay: WHO-TDR: Malaria; format: functional, organism-based, Homo sapiens; conditions: Erythrocyte
How it was run: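 A diverse library of 10,000 compounds from Life Chemicals, filtered for drug-likeness and reactive groups, was screened against the intra-erythrocytic Plasmodium falciparum K1 strain in human red blood cells. Previously published standard procedures were followed, with a reference drug as positive control. Antiplasmodial potency is given as IC50.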

Leishmania infantum = assay: WHO-TDR: Leishmaniasis; format: functional, organism-based, Mus musculus; conditions: Macrophage
How it was run: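 A diverse library of 10,000 compounds from Life Chemicals, filtered for drug-likeness and reactive groups, was screened against whole organisms. The targets were intracellular amastigotes of Leishmania infantum MHOM/MA(BE)/67 growing in murine peritoneal macrophages. Previously published standard procedures were followed, with a reference drug as positive control. Antiparasitic potency is given as IC50.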

Trypanosoma cruzi = assay: WHO-TDR: Chagas disease; format: functional, organism-based, Homo sapiens; conditions: MRC5
How it was run: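 A diverse library of 10,000 compounds from Life Chemicals, filtered for drug-likeness and reactive groups, was screened against intracellular amastigotes of Trypanosoma cruzi Tulahuen CL2 beta-galactosidase strain. The parasites were grown in MRC-5SV2 human lung fibroblast host cells, and a reference drug served as positive control under previously published standard procedures. Antiparasitic potency is given as IC50.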

[2] = WHO-TDR: Cytotoxicity; format: toxicity, cell-based; conditions: human, MRC5 cells

Structure (SMILES) | IC50 [1] | % Inhibition (Schistosoma mansoni) | % Inhibition (Brugia malayi) | % Inhibition (Onchocerca lienalis) | IC50 (Plasmodium falciparum K1) | IC50 (Leishmania infantum) | IC50 (Trypanosoma cruzi) | IC50 [2]
COc1ccc(Cl)c2sc(N(CCCN(C)C)C(=O)c3ccc(Br)s3)nc12 | 5.66 µg/mL (≈ 11.6 µM) | 100% | 0% | 0% | > 15.8 µg/mL | 0.51 µg/mL (≈ 1.04 µM) | 1.77 µg/mL (≈ 3.62 µM) | 6.71 µg/mL (≈ 13.7 µM)
O=C(Cc1ccc(F)cc1)Nc1nc(-c2ccccn2)cs1 | 0.308 µg/mL (≈ 0.983 µM) | 0% | 0% | 23.33% | 2.97 µg/mL (≈ 9.49 µM) | > 9.4 µg/mL | 0.334 µg/mL (≈ 1.07 µM) | > 9.4 µg/mL
Cc1ccc2sc(N(CCN(C)C)C(=O)C3CCN(S(=O)(=O)c4cccs4)CC3)nc2c1C | 5.21 µg/mL (≈ 10.3 µM) | 0% | 0% | 16.32% | 3.81 µg/mL (≈ 7.51 µM) | > 16.3 µg/mL | 0.772 µg/mL (≈ 1.52 µM) | 1.94 µg/mL (≈ 3.84 µM)
O=C(Nc1nc(-c2ccccn2)cs1)C1CCN(S(=O)(=O)c2cccs2)CC1 | > 13 µg/mL | 0% | 0% | 9.31% | > 13 µg/mL | > 13 µg/mL | 0.434 µg/mL (≈ 0.999 µM) | > 13 µg/mL
O=C(/C=C/c1cccs1)N(CCCN1CCOCC1)c1nc2ccccc2s1 | 4.37 µg/mL (≈ 10.6 µM) | 0% | 0% | 16.32% | 10.5 µg/mL (≈ 25.3 µM) | 1.98 µg/mL (≈ 4.79 µM) | 4.43 µg/mL (≈ 10.7 µM) | > 13.5 µg/mL
CCOc1ccc2nc(N(Cc3cccnc3)C(=O)CSc3ccc(F)cc3)sc2c1 | > 13.6 µg/mL | 0% | 0% | 26.7% | 11 µg/mL (≈ 24.2 µM) | > 13.6 µg/mL | 0.223 µg/mL (≈ 0.492 µM) | > 13.6 µg/mL
Cc1ccc2sc(N(Cc3cccnc3)C(=O)CSc3ccccc3)nc2c1C | > 12.6 µg/mL | 0% | 0% | 0% | > 12.6 µg/mL | > 12.6 µg/mL | 0.938 µg/mL (≈ 2.24 µM) | > 12.6 µg/mL
O=C(Nc1ccncc1)c1cccn(Cc2ccc(F)cc2)c1=O | > 9.7 µg/mL | 0% | 0% | -1% | > 9.7 µg/mL | > 9.7 µg/mL | 0.45 µg/mL (≈ 1.39 µM) | 2.53 µg/mL (≈ 7.83 µM)
Cc1ccccc1Cn1cc(C(=O)Nc2cccc(Br)c2)ccc1=O | 3.86 µg/mL (≈ 9.71 µM) | 0% | 0% | 26.7% | > 11.9 µg/mL | > 11.9 µg/mL | 0.553 µg/mL (≈ 1.39 µM) | 9.51 µg/mL (≈ 23.9 µM)
COC(=O)c1ccccc1N(C)C(=O)c1cc2cccnc2n(C)c1=O | > 10.5 µg/mL | 0% | 0% | 0% | > 10.5 µg/mL | 0.341 µg/mL (≈ 0.971 µM) | > 10.5 µg/mL | > 10.5 µg/mL
Cc1nn(-c2ccccc2)c2ncc(C(=O)NCC3CCCO3)c(Cl)c12 (stereo not given) | 0.376 µg/mL (≈ 1.01 µM) | 0% | 0% | 66.7% | > 11.1 µg/mL | 3.6 µg/mL (≈ 9.71 µM) | 0.392 µg/mL (≈ 1.06 µM) | 3.52 µg/mL (≈ 9.49 µM)
Cc1nn(-c2ccc(F)cc2)c2ncc(C(=O)NCc3ccco3)c(Cl)c12 | 0.292 µg/mL (≈ 0.759 µM) | 25% | 0% | 0% | 8.26 µg/mL (≈ 21.5 µM) | 3.74 µg/mL (≈ 9.71 µM) | 0.398 µg/mL (≈ 1.03 µM) | 1.31 µg/mL (≈ 3.41 µM)
Cc1ccc(-c2nnc(NC(=O)c3ccc(S(=O)(=O)N4CCc5ccccc5C4)cc3)o2)cc1C | 10.1 µg/mL (≈ 20.6 µM) | 0% | 0% | 0% | > 14.7 µg/mL | > 14.7 µg/mL | 0.538 µg/mL (≈ 1.1 µM) | 8.86 µg/mL (≈ 18.1 µM)
CN(Cc1ccco1)S(=O)(=O)c1ccc(C(=O)Nc2nnc(-c3ccccc3Cl)o2)cc1 | 2.96 µg/mL (≈ 6.25 µM) | 0% | 0% | 0% | > 14.2 µg/mL | > 14.2 µg/mL | 0.465 µg/mL (≈ 0.983 µM) | 0.807 µg/mL (≈ 1.71 µM)
COc1ccccc1-c1nnc(NC(=O)c2ccc(S(=O)(=O)N(C)Cc3ccco3)cc2)o1 | 4.55 µg/mL (≈ 9.71 µM) | 0% | 0% | 0% | 10.2 µg/mL (≈ 21.8 µM) | 9.57 µg/mL (≈ 20.4 µM) | 0.511 µg/mL (≈ 1.09 µM) | 5.89 µg/mL (≈ 12.6 µM)
CN(Cc1ccco1)S(=O)(=O)c1ccc(C(=O)Nc2nnc(-c3cccs3)o2)cc1 | 4.22 µg/mL (≈ 9.49 µM) | 0% | 0% | 0% | 6.65 µg/mL (≈ 15 µM) | > 13.3 µg/mL | 0.456 µg/mL (≈ 1.03 µM) | 2.5 µg/mL (≈ 5.62 µM)
Cc1ccc(S(=O)(=O)N2CCCc3cc(NC(=O)Oc4ccccc4)ccc32)cc1 | 0.415 µg/mL (≈ 0.982 µM) | 0% | 0% | 0% | > 12.7 µg/mL | > 12.7 µg/mL | > 12.7 µg/mL | 1.76 µg/mL (≈ 4.17 µM)
CS(=O)(=O)N1CCCc2cc(NC(=O)c3cc4ccccc4oc3=O)ccc21 | > 12 µg/mL | 0% | 0% | 0% | > 12 µg/mL | 0.387 µg/mL (≈ 0.971 µM) | > 12 µg/mL | > 12 µg/mL
CCN(CC)CCSc1ccc(-c2ccc(Cl)cc2)nn1 | > 9.66 µg/mL | 0% | 0% | 0% | 0.368 µg/mL (≈ 1.14 µM) | > 9.66 µg/mL | > 9.66 µg/mL | > 9.66 µg/mL
Fc1ccc(Nc2nc(N3CCCC3)nc(N3CCCC3)n2)cc1 | 0.442 µg/mL (≈ 1.35 µM) | 0% | 0% | 9.215% | > 10.9 µg/mL | > 10.9 µg/mL | 3.85 µg/mL (≈ 11.7 µM) | > 10.9 µg/mL
O=C(CCCSc1ccc(F)cc1)Nc1nc(-c2ccccn2)cs1 | 0.363 µg/mL (≈ 0.972 µM) | 0% | 0% | 39.33% | > 11.2 µg/mL | > 11.2 µg/mL | 0.335 µg/mL (≈ 0.897 µM) | 3.76 µg/mL (≈ 10.1 µM)
CN(C)CCN(C(=O)CCCS(=O)(=O)c1ccccc1)c1nc2ccc(F)cc2s1 | > 14.6 µg/mL | 0% | 33.33% | 12.34% | > 14.6 µg/mL | > 14.6 µg/mL | 0.759 µg/mL (≈ 1.69 µM) | > 14.6 µg/mL
Cc1ccc(C)c(-c2csc(NC(=O)CCCS(=O)(=O)c3ccc(F)cc3)n2)c1 | 4.2 µg/mL (≈ 9.71 µM) | 0% | 0% | 12.34% | 9.42 µg/mL (≈ 21.8 µM) | > 13 µg/mL | 0.588 µg/mL (≈ 1.36 µM) | 0.999 µg/mL (≈ 2.31 µM)
O=C(CCCS(=O)(=O)c1ccc(F)cc1)Nc1nc2c(s1)CSc1ccccc1-2 | 4.36 µg/mL (≈ 9.71 µM) | 100% | 0% | 66.33% | 6 µg/mL (≈ 13.4 µM) | > 13.5 µg/mL | 5.29 µg/mL (≈ 11.8 µM) | > 13.5 µg/mL
COc1ccc(SCC(=O)Nc2nc(-c3ccccn3)cs2)cc1 | 0.347 µg/mL (≈ 0.971 µM) | 0% | 0% | 86.55% | > 10.7 µg/mL | > 10.7 µg/mL | 0.356 µg/mL (≈ 0.996 µM) | > 10.7 µg/mL
COc1ccc(OC)c(-c2csc(NC(=O)Cc3ccc(SC)cc3)n2)c1 | 3.52 µg/mL (≈ 8.79 µM) | 0% | 0% | 11.35% | 3.55 µg/mL (≈ 8.87 µM) | > 12 µg/mL | 0.663 µg/mL (≈ 1.66 µM) | > 12 µg/mL
COc1ccc(-c2nc(NC(=O)Cc3ccc(SC)cc3)sc2C)cc1 | 3.73 µg/mL (≈ 9.71 µM) | 0% | 0% | 45.5% | 0.271 µg/mL (≈ 0.705 µM) | 3.73 µg/mL (≈ 9.71 µM) | 1.95 µg/mL (≈ 5.07 µM) | 1.29 µg/mL (≈ 3.37 µM)
CS(=O)(=O)c1ccc(CC(=O)Nc2nc(-c3ccc(Cl)s3)cs2)cc1 | > 12.4 µg/mL | 0% | 0% | 11.35% | > 12.4 µg/mL | 4.01 µg/mL (≈ 9.71 µM) | 0.575 µg/mL (≈ 1.39 µM) | 1.53 µg/mL (≈ 3.7 µM)
CS(=O)(=O)c1ccc(CC(=O)Nc2nc3c(s2)-c2cccc4cccc-3c24)cc1 | 4.29 µg/mL (≈ 10.2 µM) | 0% | 0% | 11.35% | 7.42 µg/mL (≈ 17.6 µM) | 4.08 µg/mL (≈ 9.71 µM) | 0.317 µg/mL (≈ 0.754 µM) | 0.688 µg/mL (≈ 1.64 µM)
C=CCn1/c(=N\C(=O)Cc2ccc(S(C)(=O)=O)cc2)sc2c(OC)ccc(OC)c21 | 0.462 µg/mL (≈ 1.03 µM) | 0% | 0% | 13.3% | 11.2 µg/mL (≈ 25.1 µM) | 4.34 µg/mL (≈ 9.71 µM) | 4.07 µg/mL (≈ 9.11 µM) | 13.2 µg/mL (≈ 29.6 µM)
